Like-named read-outs stand apart in the source and are kept apart here.
How the values were obtained:
Format in all cases: binding
[1] = target: Aβ40 aggregates (Homo sapiens, UniProt P05067)
Outline: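 Aβ40 aggregates were taken at 90 min, 200 min and 24 h from a compound-free aggregation run and ultracentrifuged. They were titrated with a range of probe concentrations, and fluorescence intensity was read. Kd was obtained by curve fitting (n = 3). Binding ratio is Kd relative to the Kd of the 50% sucrose tau fraction.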

[2] = target: tau (0N4R) aggregates, sucrose gradient fractions (Homo sapiens, UniProt P10636)
Outline: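 Tau aggregates were separated by sucrose gradient ultracentrifugation into 10–50% fractions, and the 20% fraction was characterised by TEM. Each fraction was titrated with the test compound and fluorescence intensity was read. Kd was obtained by curve fitting (n = 3–6). Ratios compare Kd with the 50% sucrose tau Kd, and tau Kd with the Kd for Aβ40 aggregates at 200 min.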

[3] = target: tau aggregates (Tau-441 human) (Homo sapiens, UniProt P10636); assay: Fluorimeter assay with aliquots of the tau aggregation; settings: tau aggregates at different time points
Chain of tau aggregates (Tau-441 human) (P10636 1-441 isoform P10636-8): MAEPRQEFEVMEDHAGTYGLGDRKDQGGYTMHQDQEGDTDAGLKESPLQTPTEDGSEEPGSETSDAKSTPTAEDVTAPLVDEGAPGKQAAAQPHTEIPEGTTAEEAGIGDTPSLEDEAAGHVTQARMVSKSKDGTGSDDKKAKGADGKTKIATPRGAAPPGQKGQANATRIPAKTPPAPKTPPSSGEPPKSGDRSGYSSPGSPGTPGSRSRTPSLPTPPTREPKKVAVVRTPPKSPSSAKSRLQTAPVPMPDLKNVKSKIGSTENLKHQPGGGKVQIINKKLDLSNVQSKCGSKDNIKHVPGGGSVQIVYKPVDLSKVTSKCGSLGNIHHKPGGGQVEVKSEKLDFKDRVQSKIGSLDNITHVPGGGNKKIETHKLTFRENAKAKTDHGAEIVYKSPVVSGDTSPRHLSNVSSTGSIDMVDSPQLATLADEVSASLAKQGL

Chain of Aβ40 aggregates (P05067 672-711 limits assumed): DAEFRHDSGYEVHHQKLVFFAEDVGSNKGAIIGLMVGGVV
Chain of tau (0N4R) aggregates, sucrose gradient fractions (P10636 1-383 isoform P10636-6): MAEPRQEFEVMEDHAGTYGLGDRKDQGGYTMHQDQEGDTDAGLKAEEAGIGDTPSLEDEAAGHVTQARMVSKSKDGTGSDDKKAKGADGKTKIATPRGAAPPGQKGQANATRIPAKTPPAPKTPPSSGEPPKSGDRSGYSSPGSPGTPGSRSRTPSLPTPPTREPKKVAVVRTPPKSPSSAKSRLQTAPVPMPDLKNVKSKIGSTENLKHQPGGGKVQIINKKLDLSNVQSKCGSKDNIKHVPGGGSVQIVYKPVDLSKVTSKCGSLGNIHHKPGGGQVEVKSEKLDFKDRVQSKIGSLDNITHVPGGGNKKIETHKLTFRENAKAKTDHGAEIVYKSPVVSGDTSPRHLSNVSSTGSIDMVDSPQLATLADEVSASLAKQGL

O=C(O)Cc1cc(-c2ccc(C(=O)O)s2)sc1-c1ccc(-c2sc(-c3ccc(C(=O)O)s3)cc2CC(=O)O)s1 [pFTAA, 3''',4'-bis(carboxymethyl)-[2,2':5',2'':5'',2''':5''',2''''-quinquethiophene]-5,5''''-dicarboxylic acid]
binding ratio (Kd compared with the 50% sucrose tau Kd) ([1]; 200 minute Aβ): 5
binding ratio (Kd compared with the 50% sucrose tau Kd) ([1]; 24 hour Aβ): 3
Kd ([1]; Aβ40 aggregates at 90 min): no binding affinity
Kd ([1]; Kd, Aβ40 aggregates at 200 min): 930 ± 300 nM
Kd ([1]; Kd, Aβ40 aggregates at 24 h): 650 ± 190 nM
binding ratio (Kd compared with the 50% sucrose tau Kd) ([2]; 10% sucrose tau): 148
binding ratio (Kd compared with the 50% sucrose tau Kd) ([2]; 20% sucrose tau): 14
binding ratio (Kd compared with the 50% sucrose tau Kd) ([2]; 30% sucrose tau): 26
binding ratio (Kd compared with the 50% sucrose tau Kd) ([2]; 40% sucrose tau): 6
binding ratio (Kd compared with the 50% sucrose tau Kd) ([2]; 50% sucrose tau): 1
Kd ([2]; 10% sucrose tau fraction): 29600 ± 2100 nM
Kd ([2]; 20% sucrose tau fraction): 2750 ± 570 nM
Kd ([2]; 40% sucrose tau fraction): 1290 ± 200 nM
Kd ([2]; 50% sucrose tau fraction): 200 ± 10 nM
emission spectrum shift over the tau aggregation [3]: No emission spectrum shifts
